Test results as given in publication PMC6076386 (Biochemistry, 2017).
Entries after “also recorded” stand apart in the source; their conditions may differ.

What was measured:
[1] = system: thrombin ABE I region 65–84; conditions: cited from earlier work
thrombin ABE I = conditions: cited from earlier work
[2] = biological target: Wild Type PPACK-IIa (human plasma thrombin), ABE I (Homo sapiens, UniProt P00734); test: 2D 1H-15N HSQC NMR titration, wild-type PPACK-thrombin; assay type: binding; conditions: native PAR3 sequence, 15N-D54 and 15N-F47, PPACK-IIa; pH 6.5, 25 °C
Summary of the method: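 Human plasma thrombin blocked with PPACK (4:1 inhibitor:enzyme, 37 °C, 30 min), buffer-exchanged into 25 mM H₃PO₄, 150 mM NaCl, 0.2 mM EDTA, 10% D₂O, pH 6.5, 25 °C. ¹⁵N-labeled PAR3(44–56) held at 50 μM while thrombin (starting 210 μM) was serially diluted, spanning 4:1 to 0.1:1 ratios. Chemical-shift changes were fitted with a ligand-normalized quadratic for K_D. At least triplicate; Monte-Carlo errors assumed 10% dilution error.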

PAR3 (Homo sapiens) = PAR3 (Homo sapiens) (UniProt O00254); test: fluorescence titration; conditions: cited from earlier work

Substance | HDX-MS binding region [1] | binding by X-ray crystallography (thrombin ABE I) | binding affinity by 15N-HSQC NMR titration [2] | Kd (PAR3 (Homo sapiens))
PAR3 (^44Q N T ^15F E E F P L S ^15D I E[56]) [PAR3 (44–56)] | both bind to the thrombin ABE I region 65–84 | confirmed to bind in a specific manner to thrombin ABE I | binding affinities could not be determined; also recorded: bound too tightly to thrombin | 
Thrombin (from UniProt P00734) |  |  |  | 2 µM
hirudin [reference compound] | both bind to the thrombin ABE I region 65–84 |  |  | 
